Active and inactive are the calls of the source. The calls are words filed in the database; no cut-off is given here.
System: U-87 MG
Assay: Cytotoxicity against human U87 cells assessed as reduction in cell proliferation at 100 uM measured after 48 hrs by trypan blue dye-based cell counting analysis
Type: functional
Conditions: U-87MG ATCC
Method in brief: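 Trypan blue viability assay. U87 (MEM, 10% FBS) or LN229 (DMEM, 5% FBS) cells were treated for 48hrs. Screening used 100 μM; the dose-response used 100, 75, 50, 25 and 10 μM. Cells were pelleted at 1200 rpm and live/dead cells counted by automated counter. Mortality % was taken relative to the DMSO control, and IC₅₀ derived from the dose-response curve. Cisplatin served as positive control.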

| SMILES | Activity |
| --- | --- |
| CC(=O)/C(=N\Nc1ccc([N+](=O)[O-])cc1O)C(=O)c1ccccc1 | Active |
| CC(=O)/C(=N\Nc1cc(S(=O)(=O)O)cc(S(=O)(=O)O)c1O)C(=O)c1ccccc1 | inactive |

Source: ChEMBL document CHEMBL4316593 (Eur J Med Chem, 2019)
